Source: PubChem BioAssay
MrgX1 ag: agonists of human MrgX1 receptor. Q96LB2. MrgX1-HEK293 cells, Fluo-4 calcium fluorescence, agonist mode; active compounds read high. B-score at 10 µM. 310,000 tested, 0.44% active. AID 588627;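 active = calcium response B-score plate-corrected fluorescence ratio at least 3 library SD, with starting fluorescence B-score inside 5 SD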
Target sequence (Q96LB2 whole entry, looked up): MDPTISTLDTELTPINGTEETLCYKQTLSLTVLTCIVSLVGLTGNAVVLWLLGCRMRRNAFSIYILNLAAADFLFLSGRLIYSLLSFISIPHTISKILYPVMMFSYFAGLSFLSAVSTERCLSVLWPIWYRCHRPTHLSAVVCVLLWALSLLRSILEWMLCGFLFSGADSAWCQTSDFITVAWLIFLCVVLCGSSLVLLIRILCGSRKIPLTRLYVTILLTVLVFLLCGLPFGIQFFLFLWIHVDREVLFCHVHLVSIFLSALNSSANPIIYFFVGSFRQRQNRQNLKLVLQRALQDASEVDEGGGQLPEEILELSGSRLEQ
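times = overnight plating, then 30 min 37 °C plus 30 min room-temperature dye loading | assay system = stable human MrgX1 HEK293 cell line | input = fifteen thousand cells per well | signal = kinetic calcium dye fluorescence, Fluo-4 NW | dosing = compound delivered in addition one of three | read-out = B-scored fluorescence response ratio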
MrgX1 antagonist: human MrgX1 receptor antagonism, primary screen; MRGX1-HEK293 calcium flux, Fluo-4, BAM8-22 antagonism; active compounds read low; AID 588676; Q96LB2; B-score at 10 µM; 310,000 tested, 1.3% active;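 active = calcium-response B-score plate-corrected more than 3 library SD below zero, starting fluorescence within 5 deviations, no agonist response on first addition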;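 note: peak minus trough fluorescence over baseline after final BAM8-22 challenge near maximal dose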
RGS4 block: inhibitors of human RGS4 | P49798 | HEK293 M3R/RGS4 inducible, Fluo-4 calcium flux; active compounds read high; triggered by carbachol at its EC20 | B-score at 10 µM | 310,000 tested, 0.45% active;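 active = B-score, a plate-corrected calcium signal, over three deviations above library mean, with baseline fluorescence within five deviations of library mean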;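 note: RGS4 expression induced by doxycycline in cells with stable M3 receptor; B-score is computed from the integrated fluorescence ratio over baseline after carbachol; higher B-score means a larger calcium signal and so more RGS4 inhibition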
Target sequence (P49798 whole entry, looked up): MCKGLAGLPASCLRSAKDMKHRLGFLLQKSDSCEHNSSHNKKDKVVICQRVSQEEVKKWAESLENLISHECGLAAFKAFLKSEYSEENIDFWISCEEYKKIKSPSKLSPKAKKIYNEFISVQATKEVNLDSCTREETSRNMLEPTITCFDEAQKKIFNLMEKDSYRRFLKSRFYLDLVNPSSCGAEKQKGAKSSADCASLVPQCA
RGS4 act: potentiators or activators of RGS4; HEK293 M3R/inducible RGS4, carbachol calcium flux Fluo4; active compounds read low; B-score at 10 µM; 310,000 tested, 0.92% active; AID 463111;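 active = B-score of the integrated calcium signal more than 4 SD below the library mean, with starting fluorescence not abnormally high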;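 note: negative B-score means reduced calcium response which marks RGS4 activation or potentiation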
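Assay system: HEK293 FlpIn-TREx cells, stable M3R, doxycycline-inducible RGS4 / Probe or stimulus: carbachol, ECmax concentration / Times: overnight RGS4 induction, 30 min dye load 37 °C, 20 min compound RT / Signal: kinetic calcium fluorescence imaging with Fluo4-AM dye, 2 µM / Measure: Agonist-evoked peak-minus-minimum fluorescence over baseline, integrated ratio, B score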
MrgX1 allo act: human MrgX1 positive allosteric modulation, primary screen | Q96LB2 | MrgX1-HEK293, Fluo-4 calcium flux, FDSS; active compounds read high | B-score at 10 µM | 310,000 tested, 0.63% active | AID 588675;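 active = plate-corrected calcium response at least 3 library SD above typical, normal starting fluorescence, not activating the receptor alone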;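 note: compound read alongside a low EC10 to EC30 dose of BAM8-22 agonist; peak minus trough fluorescence over baseline measured at the second addition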
Of the large screens only hits and unclear results are named; the others gave an inactive call. Rows were chosen to be rich in hits. Some 3.5% of all compounds tested hit in one or more screens of this group.

CC12COC3(C(=O)Nc4cccnc4)CC1CCC32C (stereo not given)	none
COCC(=O)N1CCC(Oc2ccc(C(=O)N3CCCCCC3)cc2)CC1	none
Cc1ccc(COn2c(-c3ccc(Cl)cc3Cl)nc3ncccc32)cc1	RGS4 act -8.7
Cc1ccc(/C=C2/NC(=O)N(Cc3ccccc3F)C2=O)s1	MrgX1 antagonist -7.48
Cc1nnc(SCCn2c(Br)nc3c2c(=O)n(C)c(=O)n3C)s1	none
Cc1csc(NC(=O)NCC2CCCC(CNC(=O)Nc3nc(C)cs3)C2)n1 (stereo not given)	none
CC(CCCN(C)C)C(Cc1ccccc1)c1ccccc1 (stereo not given)	RGS4 act -7.8
CN1CCN(C(=S)NC(=O)c2ccc(Br)cc2)CC1	none
CCN(CC)c1nc2c(c(=O)n(C)c(=O)n2C)n1CCCc1ccccc1	none
O=C(Oc1ccc(/C=N/O)cc1)c1ccccc1Cl	MrgX1 allo act 16.2
COc1ccc(C[C@H]2CN3C(=NC[C@@H]3Cc3ccccc3)N2CCNC(=O)c2ccc(C)c(Br)c2)cc1	none
CN1CCc2c(sc(NC(=O)c3ccc(S(=O)(=O)N4CCCCCC4)cc3)c2C(N)=O)C1	MrgX1 ag 32
COc1cc(NS(=O)(=O)c2ccc(-c3ccc(=O)[nH]n3)o2)cc(OC)c1OC	none
CC(C)(C)C(=O)c1sc2nc(-c3cccs3)cc(C(F)(F)F)c2c1N	RGS4 act -9.7
c1ccc(COc2ccc(OCCCCN3CCCC3)cc2)cc1	RGS4 act -8.8
CCCCCCCCn1ccc(=N)cc1	none
Cc1ccc(C(=O)Nc2ccc3c(c2)nc(CCNC(=O)c2ccco2)n3C)cc1	none
C#CCOCCOCCOCCNc1nc(N2CCN(C(=O)[C@H](Cc3cc4ccccc4[nH]3)n3cc(C(N)CC(C)C)nn3)CC2)nc(N2CCN(C(=O)[C@H](CCC(=O)O)n3cc(C(N)[C@H](C)CC)nn3)CC2)n1 (stereo not given in full)	MrgX1 allo act 8.87
Cc1cc(OCCN2CCC(Cc3ccccc3)CC2)ccc1[N+](=O)[O-]	RGS4 act -8
O=C(NCCN1CCN(Cc2ccccc2)CC1)c1ccc(CS(=O)(=O)c2ccc(Br)cc2)o1	none
Cc1cc(/C=N/n2cnnc2)c(C)n1-c1ccc(OCc2ccc(Cl)cc2Cl)cc1	RGS4 act -8.3
O=C(NC1=NCCS1)c1ccc(Cl)c(S(=O)(=O)N2CCc3ccccc32)c1	none
CC(=O)OCC1O[C@@H](O[C@@H]2C[C@H]3C(C)(C)[C@H](OC(C)=O)CC[C@]3(C)[C@H]3CC[C@]45C[C@]4(CC[C@H]5[C@@H](C)C[C@@H](O)[C@H](O)C(C)(C)O)[C@@]32C)[C@H](O)[C@@H](O)[C@@H]1O (stereo not given in full)	MrgX1 ag 42.5
COc1cc([N+](=O)[O-])cc(/C=N/NC(=O)c2cc(C)nc3ccccc23)c1O	none
CCOc1ccc(OCc2ccc(C(=O)N/N=C(\C)c3ccccn3)cc2)cc1	none
CCOP(=O)(c1ccc(N(C)C)cc1)C(O)c1cc(OC)c(OC)c(OC)c1 (stereo not given)	MrgX1 antagonist -4.8
CCc1ccc(C(=O)NC(CCSC)C(=O)OC)cc1 (stereo not given)	none
O=C(COc1ccc(Cl)cc1)NCc1nnc(SCC(=O)NC2CCCC2)o1	MrgX1 antagonist -6.38
CC(C)=NOCC(=O)Nn1c(COc2c(C)cccc2C)nc2ccccc2c1=O	none
CN1CCN(c2ccc(S(=O)(=O)N3CCCCC3)cc2NC(=O)COc2cccc(Cl)c2)CC1	none
COC(=O)c1sccc1S(=O)(=O)NCc1ccc(S(N)(=O)=O)cc1	none
Cc1c(CCC(=O)N[C@@H](CC(C)C)C(=O)O)c(=O)oc2cc3oc4c(c3cc12)CCCC4	MrgX1 allo act 14.5
COc1ccccc1NC(=S)N/N=C/c1ccc(O)cc1	MrgX1 allo act 9
O=C(CN1CCCCC1)N1N=C(c2cccs2)CC1c1cccs1 (stereo not given)	RGS4 act -8
ONC(=Nc1ccccc1Cl)c1c(F)cccc1F	none
O=C(N/N=C/c1cccc(C(F)(F)F)c1)c1cc2c(s1)-c1ccccc1CC2	MrgX1 antagonist -7.8
CC(Nc1nc(-c2cccnc2)nc2ccccc12)c1ccc(F)cc1 (stereo not given)	RGS4 act -7.1
O=C1c2ccccc2C(=O)c2c1ccc(C(=O)N1CCCCC1)c2NCCO	MrgX1 allo act 7
O=S(=O)(/C=C/c1ccccc1)Nc1cccc(S(=O)(=O)NC2=NCCC2)c1	none
C=CCn1c(CSc2ccccc2[N+](=O)[O-])n[nH]c1=S	none
COc1cc(CN2CCCC(N3CCN(c4ccccc4C)CC3)C2)ccc1O (stereo not given)	none
Cc1ccc(S(=O)(=O)NCc2cc(=O)n(C)c(=O)n2C)cc1C	none
COCCCN=C1NN=C(c2cc(C)n(Cc3ccco3)c2C)CS1	MrgX1 allo act 10
Cc1ccc(S(=O)(=O)NC(=O)c2ccc(-c3ccc(-c4ccccc4)cc3)o2)c(C)c1	RGS4 act -9.14
COc1ccc(S(=O)(=O)CC(=O)c2cc3cccc(C)c3oc2=O)cc1	MrgX1 ag 42
Cc1cc(/C=C2\SC(=S)NC2=O)c(C)n1-c1ccc(O)cc1	MrgX1 ag 43
COc1ccc(-c2nc(-c3ccccc3)c(-c3cccs3)[nH]2)cc1OC	none
CS(=O)(=O)c1ccccc1C(=O)Nc1cccc(-c2nc3ccccc3o2)c1	none
CCCCCCSc1cc(-c2nc3cnccn3c2NCc2ccccc2)ccc1OC	RGS4 act -9.7
CCN1CCN(c2ncc(C(=O)Nc3cc(Cl)c(OC)cc3OC)c3ccccc23)CC1	RGS4 act -7.3 (no result: MrgX1 ag, MrgX1 antagonist, MrgX1 allo act)
CCC[C@H]1COCCS(=O)(=O)N1Cc1ccc(Br)cc1	none
Cc1nc(SC(C)C(=O)c2c(N)n(C)c(=O)n(C)c2=O)c2c(C)c(C)sc2n1 (stereo not given)	none
CCn1c(=O)c(C(=O)NNC(=O)c2ccccc2)c(O)c2ccccc21	MrgX1 ag 30.2
O=C(NCCCn1ccnc1)c1nn2c(C(F)(F)F)cc(-c3ccccc3)nc2c1Cl	none
Clc1cccc(CNc2nc(-c3cccnc3)nc3ccccc23)c1	RGS4 act -9.2 (no result: MrgX1 ag, MrgX1 antagonist, MrgX1 allo act)
CCN(CC)S(=O)(=O)c1ccc(N2CCN(S(=O)(=O)c3ccccc3C#N)CC2)nc1	MrgX1 antagonist -5 (no result: RGS4 block, RGS4 act)
CCC(C)NC(=O)c1cc(S(=O)(=O)N2CCCCC2)c[nH]1 (stereo not given)	none
O=C(NCc1cccc(F)c1)C1CCC(=O)N(CC2CCCCC2)C1 (stereo not given)	none
CN(C)N=Nc1ccc(-c2cn(Cc3ccccc3)cn2)cc1	none
O=C(Cn1ncc2c3ccccc3n(Cc3ccc(Cl)cc3)c2c1=O)NCCCN1CCCC1=O	none
Cc1cc2oc(=O)cc(CN3CCCCC3)c2cc1C(C)C	MrgX1 ag 51
CN(C)CCC(O)(c1ccccc1)c1ccccc1	none
COc1ccc(/C=C/C(=O)c2cc(Cl)cc(Cl)c2O)c(OC)c1	none
O=C(CSc1nnc(CNc2ccc(F)cc2)n1Cc1ccccc1)NCc1ccccc1	MrgX1 antagonist -6.4
COc1cccc(N/C(SC)=C(/C#N)C(=O)NCc2cccs2)c1	RGS4 act -7.5
CCOc1ccc(CCNC(=O)c2ccc(CS(=O)Cc3cccc(Cl)c3)o2)cc1 (stereo not given)	RGS4 act -9.4
